Sampled rows, rich in hits. Any-hit rate of the full collection: about 2.5%.
zfTRPN1 agonist – zebrafish TRPN1 channel agonists, primary screen, cell-based, HEK293, calcium fluorescence | transient receptor potential cation channel N1 (TRPN1/NompC), Danio rerio | HEK293 zebrafish TRPN1-YFP, Fluo-8 calcium fluorescence; 100% = response to 87 µM carbachol | activation, % at 3 µM | actives 0.18% (n = 220,000) | AID 1424, 2008;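 active = activation above its plate's cutoff, the mean activation of test wells on that plate plus 3 SD, cut at about 19% in these data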;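 note: 0% = DMSO alone and 100% = 87 µM carbachol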
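Control set: carbachol 87 µM as high control, DMSO as low control; system: HEK293 stable line with zebrafish TRPN1-YFP; read-out: % activation versus carbachol response; detection: intracellular calcium fluorescence with Fluo-8; doses: single test compound dose, 3 µM nominal, 0.3% DMSO; schedule: dye 1 h 37 °C plus 30 min RT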
CHO parental Ca – ATP-evoked calcium signal inhibitors, parental CHO, primary screen, counter-screen for OX1R antagonist project, cell-based, fluorescence, Fluo-8 calcium dye; parental CHO-K1, ATP-induced calcium, Fluo-8 fluorescence; inhibition, % at 5.6 µM; actives 0.63% (n = 330,000);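 active = inhibition above that plate's mean sample inhibition plus 3 SD, cut at about 26% in these data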;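 note: 0% = ATP-challenged DMSO wells and 100% = DMSO wells without ATP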
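Material: Parental CHO cells | Reagent: ATP | Compound dosing: Single nominal dose of 5.6 µM per compound | Detection: Intracellular calcium via Fluo-8 no-wash fluorescent dye | Read-out: % inhibition of ATP-induced calcium mobilization | Benchmarks: Low control ATP plus DMSO, high control DMSO only | Replicates: Singlicate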
TRPML3 agonist – human TRPML3 channel agonists, primary screen, cell-based, HEK293 TRPML3-YFP, Fluo-8 calcium fluorescence, 3 µM | Mucolipin-3 (Homo sapiens), Q8TDD5 | 100% = the carbachol control signal | activation, % at 3 µM | actives 0.29% (n = 220,000);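 active = activation above its plate's cutoff, the mean activation of the plate's test wells plus 3 SD, cut at about 12% in these data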;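 note: 0% = DMSO only wells and 100% = carbachol wells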
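Test system – HEK293 line with stable expression of human TRPML3-YFP channel · Control set – carbachol 87 µM final as high control (100%), DMSO as low control (0%) · Signal – Fluo-8 calcium dye fluorescence, ex 470-495, em 515-575 nm · Incubation – 1-h 37 °C dye load, 5-s basal, 120-s post-compound reads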
OX1R antag-1 – antagonists of human orexin 1 receptor (OX1R); AID 485270, 2010; actives 1.8% (n = 330,000); OX1R-expressing cells, FRET antagonist read-out; inhibition, % at 6.6 µM; in the data active = inhibition mostly above about 38%, no sharp cut-off; inactive = mostly below about 40%;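 note: 0% = agonist challenge alone and 100% = reference antagonist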
Target sequence (O43613 whole entry, looked up): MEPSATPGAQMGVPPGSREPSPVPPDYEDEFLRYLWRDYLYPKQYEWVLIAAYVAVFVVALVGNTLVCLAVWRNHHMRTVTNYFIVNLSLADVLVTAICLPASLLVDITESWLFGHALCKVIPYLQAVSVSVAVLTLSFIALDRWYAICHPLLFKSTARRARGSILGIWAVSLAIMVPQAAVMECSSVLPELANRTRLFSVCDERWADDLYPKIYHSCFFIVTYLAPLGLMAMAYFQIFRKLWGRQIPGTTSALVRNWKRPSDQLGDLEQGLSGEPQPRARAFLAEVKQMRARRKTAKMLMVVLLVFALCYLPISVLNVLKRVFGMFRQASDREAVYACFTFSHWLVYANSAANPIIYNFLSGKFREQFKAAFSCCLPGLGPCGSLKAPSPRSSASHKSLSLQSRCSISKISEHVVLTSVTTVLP
OX1R antag-2 – OX1R (HCRTR1) antagonists, primary screen, fluorescence, CHO/OX1R cells, Fluo-8 calcium, orexin A | Orexin/Hypocretin receptor type 1 (Homo sapiens), O43613 | Fluo-8 calcium fluorescence | inhibition, % at 5 µM | actives 0.43% (n = 330,000);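 active = inhibition above its plate's threshold, mean inhibition of all tested compounds on the plate plus 3 SD, cut at about 37% in these data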;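 note: 0% = orexin A challenge wells and 100% = SB-334867-A antagonist wells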
* hit, by the source's call; / = no result shown.

SMILES	zfTRPN1 agonist	CHO parental Ca	TRPML3 agonist	OX1R antag-1	OX1R antag-2
O=C(COC(=O)c1ccccc1O)NCc1ccccc1Cl	/	-17	/	4	-8
COc1ccc(CCNC(=O)c2cc3cccc(OC)c3oc2=O)cc1OC	/	-10	/	6	-29
Cc1ccc(SCCNC(=O)c2ccc(C)c(S(=O)(=O)Nc3cccc(C)c3)c2)cc1	0	-7	1	38*	30
Nc1nc(CSC(=S)N2CCOCC2)nc(Nc2ccccc2)n1	-1	-13	0	69*	17
O=C(Nc1cccnc1Cl)c1noc2c1CCc1ccccc1-2	1	-17	1	11	-23
COC(=O)c1ccc(Nc2ccc3nonc3c2[N+](=O)[O-])cc1	/	-3	/	5	-3
C/C(=N/OC(=O)C1CC1)c1cc(-c2ccc(Cl)cc2)no1	1	-6	1	22	-16
CC(=O)c1ccc(-c2nnc(CCC(=O)N(C)Cc3cccc4cnccc34)o2)s1	2	-5	1	35*	-24
Cc1ccc(S(=O)(=O)N(C)CC(=O)NCCCc2ccccc2)cc1	/	-5	/	-1	-18
COC(=O)CCCN1C(=O)c2cccc3cccc(c23)C1=O	/	-15	/	33	-23
O=C(c1ccc(CNS(=O)(=O)c2cccc(Cl)c2)cc1)N1CCCCC1	/	4	/	28	-11
Cn1c2c(c(=O)n(C)c1=O)C(C(F)(F)F)(C(F)(F)F)N=C(c1ccc(Cl)cc1)N2	29*	17	20*	56*	9
Cc1ccc(S(=O)(=O)N(C)C)cc1NC(=O)C1CCCCC1	-1	-13	0	2	-20
COc1ccc(N2CCN(C(=O)c3ccc(NS(=O)(=O)c4cccc(F)c4)cc3)CC2)cc1	0	-7	-1	12	-10
O=C(Nc1ccc(C(F)(F)F)cc1)C1CCCCN1S(=O)(=O)c1ccccc1 (centres undefined)	/	-26	/	13	-18
Cc1ccc(Nc2ccc([N+](=O)[O-])nc2[N+](=O)[O-])cc1	-1	-8	0	62*	2
Nc1c(N2CCCC2)cc(Cl)c2nonc12	3	4	1	40*	4
COc1cc2c(cc1OC)CN(C(=O)C1CCCN1S(=O)(=O)c1ccc(C)cc1)CC2 (centres undefined)	/	-27	/	23	-35
O=c1ccc2[n+]([O-])c3ccc(O)cc3oc-2c1	48*	/	27*	/	/
COc1cccc2c1nc(C)c1cc(C)oc12	-1	-29	-1	23	-14
O=C(NCCc1ccc(F)cc1)C(=O)NCC1CCCN1S(=O)(=O)c1ccccc1 (centres undefined)	/	-24	/	58*	4
COc1ccc(C)cc1NC(=O)COC(=O)c1c(C)nn(-c2ccccc2)c1C	/	-1	/	30*	37
O=C(Nc1ccc(-c2nc3cccnc3s2)cc1)c1cccnc1Cl	5	-12	1	15	-14
CCOC(=O)/C(C#N)=C1/C=Nc2ccccc2N1	1	-4	0	28	4
COc1cccc2nc3cc(C)c(C)cc3nc12	-1	-12	1	68*	-19
SMILES	zfTRPN1 agonist	CHO parental Ca	TRPML3 agonist	OX1R antag-1	OX1R antag-2
CC1(C)C[C@H]2C3=CCC4[C@@]5(C)CC[C@H](O)[C@@](C)(CO)C5CC[C@@]4(C)[C@]3(C)C[C@@H](O)[C@@]2(CO)[C@@H](O)[C@@H]1O (some centres undefined)	/	-2	/	5	-1
COC(=O)CSc1[nH]c2ccc(F)cc2c1[N+](=O)[O-]	3	-7	1	65	-21
CC1CCCC(NC(=O)C2CCN(S(=O)(=O)c3cnc[nH]3)CC2)C1C (centres undefined)	/	-5	/	19	-20
COc1ccc(OC)c(C(=O)N2CCC(CCC(=O)NC3CC3)CC2)c1	/	-5	/	-1	-10
O=C1c2ccccc2C(=O)N1Nc1ccc([N+](=O)[O-])cc1[N+](=O)[O-]	/	-7	/	68*	-21
Cc1ccc(NC(=O)CN2CCCC2c2cccn2C)c(Br)c1 (centres undefined)	/	-18	/	2	-9
c1ccc2c(c1)ncn2CCCOc1ccc2c(c1)CCC2	-1	15	0	21	-16
O=C(CSCC(=O)N1CCCCC1)Nc1nc(-c2ccc(Cl)s2)cs1	5	30*	2	20	-13
Cc1nc2cc(-c3cccc(F)c3)nn2c(C)c1CCC(=O)NC(C)c1ccc2c(c1)OCCO2 (centres undefined)	1	-25	0	49*	9
Cc1c(NC(=O)/C(C#N)=C/c2ccc(-c3ccccc3Cl)o2)c(=O)n(-c2ccccc2)n1C	-3	-35	-1	75*	-1
COC(=O)c1sccc1-c1ccc(C(=O)Nc2cccc(Cl)c2)o1	-1	14	-1	74*	13
O=C(Nc1ccccc1)N1CCN(CCc2ccccc2)CC1	0	-10	1	13	-16
CCc1ccccc1NC(=O)COc1ccc(C(=S)N2CCCC2)cc1	0	-15	-1	46*	-1
COc1ccc(OC2CCN(S(=O)(=O)c3ccc(OC)cc3)CC2)cc1	/	36*	/	0	27
CC1CCC2(CC1)NC(=O)N(CC(=O)Nc1cccnc1Cl)C2=O (centres undefined)	/	-5	/	6	9
Cc1ccc(NC(=O)CC2SC3=NCCN3C2=O)cc1 (centres undefined)	-2	33*	1	8	14
Cc1ccc([C@@H]2CC=C(C(=O)O)[C@H](c3ccc(F)cc3)N2S(=O)(=O)c2ccc(C)cc2)cc1	/	-16	/	70*	1
COCC(=O)Nc1cc(Cl)ccc1C	1	-8	0	28	-20
Cc1ccc(NC(=O)CN2C(=O)NC3(CCCc4ccccc43)C2=O)c([N+](=O)[O-])c1 (centres undefined)	/	-1	/	54*	-6
CCOc1ccc(NC(=O)Nc2nc(SCC)ns2)cc1	/	37*	/	41	-5
O=c1cc(NCCCO)c2ccccc2o1	0	-9	1	13	-9
CCn1c(O)c(N=NC(=O)CNC(=O)/C=C/c2ccco2)c2ccccc21	-1	-9	-1	36*	-7
CC(=O)c1cn(CCOc2ccccc2C)c2ccccc12	/	41*	/	37	22
COc1ccc2oc(=O)c(C(=O)OCC(=O)c3ccc([N+](=O)[O-])cc3)cc2c1	-1	-13	1	15	-8
O=S(=O)(NCC1CCCO1)c1ccc(-c2ccc(S(=O)(=O)NCC3CCCO3)cc2)cc1 (centres undefined)	8	41*	5	21	40*
Cc1cc(C(=O)NNC(=O)c2cccc([N+](=O)[O-])c2)n[nH]1	/	-1	/	28*	7
